Experimental findings from ChEMBL document CHEMBL4017509, “A Dual Modulator of Farnesoid X Receptor and Soluble Epoxide Hydrolase To Counter Nonalcoholic Steatohepatitis” (J Med Chem, 2017) are described below.

The structures appear in SMILES notation. The source made the active and inactive calls. The calls are words filed in the database; no cut-off is given here.

For one series, the system named is MDM. Briefly: Effect on IL-10 levels in LPS-stimulated primary human MDM at 0.01 uM after 16 hrs by cytometric bead array method. It is filed as functional, cell-based. The method in brief:
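Blood monocytes isolated by dextran sedimentation and Nycoprep gradient, adherence-selected 1 h, differentiated with GM-CSF 10 ng/mL for 7 days plus IFNγ 10 ng/mL for last 48 h. Stimulated with LPS 100 ng/mL plus compound for 16 h; supernatant IL-10 and IL-12p70 measured by cytometric bead array flow cytometry.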

Series [1] has as its target Nuclear receptor subfamily 1 group I member 2 (Homo sapiens, UniProt O75469). Briefly: Transactivation of human GAL4-fused PXR ligand binding domain expressed in […] cells at 10 uM after 12 to 14 hrs by dual-glo luciferase reporter gene assay. In kind it is cell-based. The method in brief: (§1)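 HEK293T cells in DMEM/10% FCS, Opti-MEM before Lipofectamine LTX transfection with pFR-Luc reporter, pRL-SV40 and pFA-CMV GAL4–LBD plasmid. 5 h later compound in 0.1% DMSO, Opti-MEM, overnight (12−14 h). Dual luciferase; firefly/renilla ×1000 = RLU, fold over DMSO control; triplicates, ≥3 independent repeats.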
A general note: Reporter assays use an easily measured gene product as a stand-in for the process of interest.

Series [2] has as its target T1, Peroxisome proliferator-activated receptor gamma (Homo sapiens) (UniProt P37231).
T1 sequence (whole entry): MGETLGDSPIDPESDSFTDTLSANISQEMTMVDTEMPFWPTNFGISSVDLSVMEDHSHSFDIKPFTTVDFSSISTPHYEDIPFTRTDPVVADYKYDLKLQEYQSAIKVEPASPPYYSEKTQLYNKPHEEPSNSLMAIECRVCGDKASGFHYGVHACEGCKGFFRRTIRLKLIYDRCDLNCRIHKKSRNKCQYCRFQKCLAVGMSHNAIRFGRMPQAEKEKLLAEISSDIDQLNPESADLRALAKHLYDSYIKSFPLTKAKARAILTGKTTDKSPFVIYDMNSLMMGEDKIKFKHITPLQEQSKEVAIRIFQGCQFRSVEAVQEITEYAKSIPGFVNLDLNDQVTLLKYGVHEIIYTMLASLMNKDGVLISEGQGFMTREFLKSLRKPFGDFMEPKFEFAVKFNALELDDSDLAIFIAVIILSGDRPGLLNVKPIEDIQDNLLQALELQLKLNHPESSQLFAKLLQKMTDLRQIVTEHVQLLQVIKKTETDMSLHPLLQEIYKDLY
Briefly: Transactivation of PPARgamma in human HepG2 cells assessed as CD36 mRNA expression at 10 uM after 8 to 16 hrs by SYBR green based qRT-PCR analysis relative to DMSO control. It is filed as cell-based. The method in brief:
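HepG2 cells treated 8 or 16 h with compound or 0.1% DMSO, washed in cold PBS, RNA extracted; SYBR Green qRT-PCR in duplicate, ≥4 independent experiments (n = 3 for CD36/FAM3A). ΔΔCt method with GAPDH reference; expression as % of vehicle (100%). Pioglitazone 1 μM used as positive control for the PPARγ genes.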

In series [3] the target is G-protein coupled bile acid receptor 1 (Homo sapiens) (UniProt Q8TDU6). As to the kind of experiment: Antagonist activity at TGR5 (unknown origin) at 10 uM.
Sequence of G-protein coupled bile acid receptor 1 (Homo sapiens) (Q8TDU6 whole entry): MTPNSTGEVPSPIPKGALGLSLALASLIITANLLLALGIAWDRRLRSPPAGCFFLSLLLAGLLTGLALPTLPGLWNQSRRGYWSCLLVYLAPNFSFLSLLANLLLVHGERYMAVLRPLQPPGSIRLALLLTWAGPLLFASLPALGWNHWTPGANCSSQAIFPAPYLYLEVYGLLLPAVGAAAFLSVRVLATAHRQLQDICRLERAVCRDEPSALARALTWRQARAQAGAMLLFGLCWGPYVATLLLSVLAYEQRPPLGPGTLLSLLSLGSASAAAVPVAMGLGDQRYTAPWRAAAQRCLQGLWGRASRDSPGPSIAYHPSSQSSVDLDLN
The test system of series [4] is Liver. Briefly: Drug metabolism in Sprague-Dawley rat liver microsomes assessed as 4-tert-butyl-N-(2-chloro-4-(methylsulfonamido)benzyl)-2-hydroxybenzamide formation at 10 uM preincubated with NADPH regenerating system for 5 mins followed by addition of liver microsomes by LC-MS/MS method. In kind it is ADME, microsome.
Series [5] concerns the target Nuclear receptor subfamily 1 group I member 3 (Homo sapiens, UniProt Q14994). As to the kind of experiment: Transactivation of human GAL4-fused CAR ligand binding domain expressed in […] cells at 10 uM after 12 to 14 hrs by dual-Glo luciferase reporter gene assay. It is filed as cell-based. In short, it runs like this:
as §1

Series [6] deals with Peroxisome proliferator-activated receptor alpha (Homo sapiens) (UniProt Q07869). As to the kind of experiment: Transactivation of human GAL4-fused PPARalpha ligand binding domain expressed in […] cells at 10 uM after 12 to 14 hrs by dual-glo luciferase reporter gene assay. It is filed as cell-based. In short, it runs like this:
as §1

Series [7] concerns Liver. As to the kind of experiment: Drug metabolism in Sprague-Dawley rat liver microsomes assessed as 4-tert-butyl-N-(2-chloro-4-(methylsulfonamido)benzyl)-3-hydroxybenzamide formation at 10 uM preincubated with NADPH regenerating system for 5 mins followed by addition of liver microsomes by LC-MS/MS method. It is filed as ADME, microsome. (In general: Liver microsomes are a subcellular fraction often used to study metabolism.)

The target in series [8] is T2, Bifunctional epoxide hydrolase 2 (Homo sapiens) (UniProt P34913).
T2 sequence (whole entry): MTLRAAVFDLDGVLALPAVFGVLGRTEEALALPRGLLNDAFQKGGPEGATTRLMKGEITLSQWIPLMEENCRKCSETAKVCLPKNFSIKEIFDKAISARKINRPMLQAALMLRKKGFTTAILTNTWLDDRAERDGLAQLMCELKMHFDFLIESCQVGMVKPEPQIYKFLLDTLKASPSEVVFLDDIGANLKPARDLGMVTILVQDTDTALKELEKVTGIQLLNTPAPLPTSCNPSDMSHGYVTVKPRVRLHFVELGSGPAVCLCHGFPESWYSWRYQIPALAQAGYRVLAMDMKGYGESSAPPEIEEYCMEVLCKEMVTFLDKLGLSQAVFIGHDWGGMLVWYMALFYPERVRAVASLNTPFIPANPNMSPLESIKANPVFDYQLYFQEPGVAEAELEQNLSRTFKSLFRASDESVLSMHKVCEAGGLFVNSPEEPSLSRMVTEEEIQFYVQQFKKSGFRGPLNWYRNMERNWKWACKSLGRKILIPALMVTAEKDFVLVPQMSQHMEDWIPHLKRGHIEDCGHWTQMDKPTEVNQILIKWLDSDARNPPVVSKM
Particulars: 0.01 uM.

For another series, the system named is Mus musculus. As to the kind of experiment: In vivo activation of FXR in C57BL/6JRj mouse liver assessed as CYP7A1 mRNA expression at 10 mg/kg, po measured up to 480 mins post dose by qRT-PCR analysis relative to control. The conditions noted are these: 8 h. It is filed as ADME, organism-based. The method in brief:
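Male C57BL/6JRj mice (23−26 g), single oral 10 mg/kg in water with 1% HPMC/Tween 80 (99:1); vehicle group n = 3, treated n = 6. Livers taken 8 h postdose, snap-frozen; cells pressed through 40 μm strainer, total RNA extracted, qRT-PCR with ΔΔCt, % of vehicle.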

Sequence of Nuclear receptor subfamily 1 group I member 2 (O75469 whole entry, the tested form may be a part): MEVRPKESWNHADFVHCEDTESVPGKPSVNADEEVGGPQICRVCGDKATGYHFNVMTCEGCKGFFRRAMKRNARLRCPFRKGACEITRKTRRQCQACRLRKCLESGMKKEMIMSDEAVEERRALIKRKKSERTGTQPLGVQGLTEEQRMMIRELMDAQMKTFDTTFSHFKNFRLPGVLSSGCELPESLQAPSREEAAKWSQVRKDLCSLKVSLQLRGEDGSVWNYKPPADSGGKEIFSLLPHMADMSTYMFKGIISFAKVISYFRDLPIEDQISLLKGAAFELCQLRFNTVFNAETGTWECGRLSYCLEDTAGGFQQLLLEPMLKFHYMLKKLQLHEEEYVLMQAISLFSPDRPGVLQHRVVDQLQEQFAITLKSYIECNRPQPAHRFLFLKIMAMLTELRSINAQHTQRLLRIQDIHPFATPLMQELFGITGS
Sequence of Nuclear receptor subfamily 1 group I member 3 (Q14994 whole entry, the tested form may be a part): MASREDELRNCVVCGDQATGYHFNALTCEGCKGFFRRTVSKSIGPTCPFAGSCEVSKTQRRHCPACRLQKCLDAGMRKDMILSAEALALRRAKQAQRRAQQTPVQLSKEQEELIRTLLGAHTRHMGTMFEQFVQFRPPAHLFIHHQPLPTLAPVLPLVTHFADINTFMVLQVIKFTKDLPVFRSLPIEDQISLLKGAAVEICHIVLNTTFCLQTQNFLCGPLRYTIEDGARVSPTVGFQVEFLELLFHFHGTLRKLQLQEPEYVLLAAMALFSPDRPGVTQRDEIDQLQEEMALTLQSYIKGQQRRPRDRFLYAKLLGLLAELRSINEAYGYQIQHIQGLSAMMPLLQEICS
Sequence of Peroxisome proliferator-activated receptor alpha (Homo sapiens) (Q07869 whole entry, the tested form may be a part): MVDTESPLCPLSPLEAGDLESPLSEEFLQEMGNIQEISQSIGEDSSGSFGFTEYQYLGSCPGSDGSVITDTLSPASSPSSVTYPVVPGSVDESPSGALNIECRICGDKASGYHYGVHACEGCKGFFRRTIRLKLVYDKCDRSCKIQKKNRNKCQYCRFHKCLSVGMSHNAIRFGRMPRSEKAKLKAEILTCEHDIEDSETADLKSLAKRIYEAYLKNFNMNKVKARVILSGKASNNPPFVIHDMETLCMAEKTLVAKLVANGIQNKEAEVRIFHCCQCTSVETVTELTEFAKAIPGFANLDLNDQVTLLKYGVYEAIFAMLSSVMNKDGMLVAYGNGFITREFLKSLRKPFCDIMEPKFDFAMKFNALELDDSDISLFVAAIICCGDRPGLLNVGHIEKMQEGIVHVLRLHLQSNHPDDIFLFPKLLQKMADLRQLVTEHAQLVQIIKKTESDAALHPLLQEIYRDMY

In the case of `CC(C)(C)c1ccc(C(=O)NCc2ccc(NS(C)(=O)=O)cc2Cl)cc1`, the result (in the series on MDM; in [6]) was inactive. The Activity entry was “Not Active” in series [1], 129% in series [2], “Not Active” in [5] and 70% in the series on Mus musculus. For the same compound, the inhibition entry in series [3] and in [8] was “inactive” throughout. For the same compound, the Drug metabolism result with Liver [4] and with Liver [7] was “Metabolite_Notdetected” in each case.
